The text below walks through data of ChEMBL document CHEMBL4190277, “Discovery of imidazopyridines containing isoindoline-1,3-dione framework as a new class of BACE1 inhibitors: Design, synthesis and SAR analysis” (Eur J Med Chem, 2017).

In assay [1] the target is T1, Beta-secretase 1 (Homo sapiens, UniProt P56817). In words: Inhibition of human BACE1 (1 to 460 residues) expressed in baculovirus expression system at 50 uM using Rh-EVNLDAEFK-quencher as substrate after 90 mins by FRET assay. The gist of the method: (§1)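 FRET kit assay, manufacturer's protocol with small modifications. Compounds were taken from DMSO stocks and diluted in assay buffer (50 mM sodium acetate, pH 4.5). Substrate and compound were mixed, then enzyme (1 U/mL) was added to start the reaction. After about 90 min at room temperature, 2.5 M sodium acetate stop solution was added. Read-out was fluorescence at Ex 545/Em 585 nm. Triplicate wells, 3–4 independent experiments, mean ± SEM; OM99 served as reference inhibitor.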

In assay [2] the target is T1, Beta-secretase 1. Description: Inhibition of human BACE1 (1 to 460 residues) expressed in baculovirus expression system at 10 uM using Rh-EVNLDAEFK-quencher as substrate after 90 mins by FRET assay. The gist of the method:
as §1

Assay [3] concerns the target T1, Beta-secretase 1. In words: Inhibition of human BACE1 (1 to 460 residues) expressed in baculovirus expression system using Rh-EVNLDAEFK-quencher as substrate after 90 mins by FRET assay. The gist of the method: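 FRET kit assay, manufacturer's protocol with small modifications. Compounds were taken from DMSO stocks and diluted in assay buffer (50 mM sodium acetate, pH 4.5). Substrate and compound were mixed, then enzyme (1 U/mL) was added to start the reaction. After about 90 min at room temperature, 2.5 M sodium acetate stop solution was added. Triplicate wells, 3–4 independent experiments, mean ± SEM; OM99 served as reference inhibitor.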

T1 sequence (P56817 whole entry, the tested form may be a part): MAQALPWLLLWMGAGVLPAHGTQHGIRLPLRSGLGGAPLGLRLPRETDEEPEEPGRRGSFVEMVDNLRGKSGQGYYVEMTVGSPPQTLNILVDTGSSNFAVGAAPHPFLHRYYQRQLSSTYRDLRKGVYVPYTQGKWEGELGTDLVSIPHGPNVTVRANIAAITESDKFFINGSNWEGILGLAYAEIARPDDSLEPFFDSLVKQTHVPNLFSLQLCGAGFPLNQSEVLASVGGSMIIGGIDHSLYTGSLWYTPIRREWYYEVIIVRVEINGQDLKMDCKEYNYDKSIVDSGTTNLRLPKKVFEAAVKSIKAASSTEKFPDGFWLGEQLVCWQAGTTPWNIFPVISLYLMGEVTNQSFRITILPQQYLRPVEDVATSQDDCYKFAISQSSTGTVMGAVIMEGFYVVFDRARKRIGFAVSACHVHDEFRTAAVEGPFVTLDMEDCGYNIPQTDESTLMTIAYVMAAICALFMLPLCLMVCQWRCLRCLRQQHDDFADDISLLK

In general, inhibition refers to the percentage by which the read-out fell short of the control. High values mean strong suppression, low ones little suppression. Regarding `CC(C)(C)Nc1c(-c2ccc(OCCCN3C(=O)c4ccccc4C3=O)cc2)nc2ccc(Cl)cn12`, the inhibition on Beta-secretase 1 [1] is 33%; at Beta-secretase 1 [2] it was 17.7%.
The term IC50 denotes the midpoint of a concentration-inhibition curve. Low values mean higher potency, high ones lower potency. For the molecule `Cc1ccn2c(NC3CCCCC3)c(-c3ccc(OCCCN4C(=O)c5ccccc5C4=O)cc3)nc2c1`, the inhibition was 100% at Beta-secretase 1 [1] and 61.3% against Beta-secretase 1 [2]. This molecule also returned a half-maximal inhibitory concentration (IC50) on Beta-secretase 1 [3] of 2.84 µM.
The matching figures for `Cc1ccc2nc(-c3ccc(OCCCN4C(=O)c5ccccc5C4=O)cc3)c(NC3CCCCC3)n2c1`: 63.7%, 37.6% and 29.4 µM.
In the case of `O=C1c2ccccc2C(=O)N1CCCOc1ccc(-c2nc3ccc(Cl)cn3c2NC2CCCCC2)cc1`, the inhibition against Beta-secretase 1 [1] came out at 19.6%; at Beta-secretase 1 [2] it was 11.5%.
The matching figures for `COc1cc(-c2nc3ccc(Cl)cn3c2NC(C)(C)C)ccc1OCCCN1C(=O)c2ccccc2C1=O`: 37.9% and 19.4%.
The matching figures for `Cc1cccn2c(NC3CCCCC3)c(-c3ccc(OCCCN4C(=O)c5ccccc5C4=O)cc3)nc12`: 69.4% and 44.4%.
In the case of `COc1cc(-c2nc3ccc(Cl)cn3c2NC2CCCCC2)ccc1OCCCN1C(=O)c2ccccc2C1=O`, the inhibition was determined as 88.1% on Beta-secretase 1 [1] and 26.9% at Beta-secretase 1 [2]. This molecule also had a half-inhibitory concentration (IC50) at Beta-secretase 1 [3] of 14.9 µM.
On to `COc1cc(-c2nc3ccc(Br)cn3c2NC(C)(C)C)ccc1OCCCN1C(=O)c2ccccc2C1=O`, for which the inhibition against Beta-secretase 1 [1] was 48.7%; on Beta-secretase 1 [2] it was 33.2%.
With `CC(C)(C)Nc1c(-c2ccc(OCCCN3C(=O)c4ccccc4C3=O)cc2)nc2ccc(Br)cn12`, the inhibition at Beta-secretase 1 [1] amounted to 34.3%; at Beta-secretase 1 [2] it was 7.87%.
On the same counts, the results for `COc1cc(-c2nc3ccccn3c2NC2CCCCC2)ccc1OCCCN1C(=O)c2ccccc2C1=O` are 69.5% and 29.3%.
On the same counts, the results for `O=C1c2ccccc2C(=O)N1CCCOc1ccc(-c2nc3ccccn3c2NC2CCCCC2)cc1` are under 10% and under 10%.
`Cc1ccn2c(NC(C)(C)C)c(-c3ccc(OCCCN4C(=O)c5ccccc5C4=O)cc3)nc2c1`: the inhibition on Beta-secretase 1 [1] turned out to be 18.3%; on Beta-secretase 1 [2], 24.2%.
With `COc1cc(-c2nc3ccc(Br)cn3c2NC2CCCCC2)ccc1OCCCN1C(=O)c2ccccc2C1=O`, the inhibition at Beta-secretase 1 [1] came to 43.2%; against Beta-secretase 1 [2], 36.7%.
The matching figures for `O=C1c2ccccc2C(=O)N1CCCOc1ccc(-c2nc3ccc(Br)cn3c2NC2CCCCC2)cc1`: 45.3% and 32.2%.
Regarding `Cc1cccc2nc(-c3ccc(OCCCN4C(=O)c5ccccc5C4=O)cc3)c(NC3CCCCC3)n12`, the inhibition amounted to 87.9% at Beta-secretase 1 [1] and 61.5% at Beta-secretase 1 [2]. On Beta-secretase 1 [3], this molecule displayed an IC50 of 5.93 µM.
